Reference: ChEMBL document CHEMBL1629663, “Postantibiotic effects of telavancin against 16 gram-positive organisms” (Antimicrob Agents Chemother, 2009)
Values after ≈ are worked out from the molar mass of the structure shown.

Key:
[1] = system: Streptococcus pyogenes; experiment: Antimicrobial activity against Streptococcus pyogenes HMC 414 assessed as time required to induce sub-MIC effect at 0.2 times MIC exposed for 2 hrs by plate counting method; assay type: functional
Summary of the method: (§1)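 Unexposed Mueller-Hinton broth cultures (about 5 × 10^6 CFU/ml, 35°C) were handled as in the PA-SME set but without the 10× MIC pre-exposure. They were diluted 1:1,000, then given telavancin at final 0.2, 0.3 or 0.4× MIC, with a drug-free control. Viable counts were taken every 2 h until McFarland no. 1 turbidity. Effect duration comes from log10 CFU/ml-time plots; two separate experiments with new inocula.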

[2] = system: Staphylococcus aureus; experiment: Antimicrobial activity against vancomycin-intermediate-, methicillin-resistant Staphylococcus aureus 555 assessed as time required to induce sub-MIC effect at 0.3 times MIC […] by plate counting method; assay type: functional
Summary of the method: (§2)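 SME, viable plate count method: no prior drug exposure. About 5 × 10^6 CFU/ml in Mueller-Hinton broth at 35°C received 0.2, 0.3 or 0.4× MIC, alongside a drug-free tube. Counts were taken at the start, then every 2 h until McFarland no. 1 turbidity, as log10 CFU/ml against time. Two separate experiments, each with a new inoculum.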

[3] = system: Staphylococcus aureus; experiment: Antimicrobial activity against vancomycin-susceptible-, methicillin-resistant Staphylococcus aureus 1307 by microdilution method; assay type: functional
[4] = system: Streptococcus agalactiae; experiment: Antimicrobial activity against Streptococcus agalactiae HMC 5 by microdilution method; assay type: functional
[5] = system: Enterococcus faecalis; experiment: Antimicrobial activity against Enterococcus faecalis ATCC 29212 assessed as time required to induce post antibiotic sub-MIC effect at 0.2 times MIC […] by plate counting method; assay type: functional
Summary of the method: (§3)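 Mueller-Hinton broth cultures of about 5 × 10^6 CFU/ml were pre-exposed to telavancin at 10× MIC for 1 h at 35°C, then diluted 1:1,000. Telavancin was re-added to final 0.2, 0.3 or 0.4× MIC, alongside a drug-free tube. Viable counts were taken before exposure, after dilution, then every 2 h until McFarland no. 1 turbidity. Duration comes from log10 CFU/ml-versus-time plots; two separate experiments with fresh inocula.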

[6] = system: Enterococcus faecalis; experiment: Antimicrobial activity against Enterococcus faecalis ATCC 29212 assessed as time required to induce sub-MIC effect at 0.2 times MIC exposed for 2 hrs by plate counting method; assay type: functional; summary of the method: as §1
[7] = system: Staphylococcus aureus; experiment: Antimicrobial activity against heterogenous vancomycin-intermediate-, methicillin-resistant Staphylococcus aureus 873 assessed as time required to induce post antibiotic sub-MIC effect at 0.3 times MIC […] by plate counting method; assay type: functional
Summary of the method: (§4)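 PAE was first induced with 10× MIC for 1 h at 35°C (inoculum about 5 × 10^6 CFU/ml, Mueller-Hinton broth) and ended by 1:1,000 dilution. Cultures were then split and given 0.2, 0.3 or 0.4× MIC, with one tube left without drug. Viable counts were taken before exposure, after dilution, then every 2 h until McFarland no. 1 turbidity. Two separate experiments, each with a new inoculum.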

[8] = system: Staphylococcus aureus; experiment: Antimicrobial activity against vancomycin-intermediate-, methicillin-resistant Staphylococcus aureus 770 assessed as time required to induce sub-MIC effect at 0.2 times MIC […] by plate counting method; assay type: functional; summary of the method: as §2
[9] = system: Staphylococcus aureus; experiment: Antimicrobial activity against vancomycin-resistant-, methicillin-resistant Staphylococcus aureus 510 assessed as time required to induce post antibiotic sub-MIC effect at 0.4 times MIC […] by plate counting method; assay type: functional
Summary of the method: (§5)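 After 1 h preexposure to 10× MIC at 35°C and 1:1,000 dilution, cultures were split, and drug was re-added to final 0.2, 0.3 or 0.4× MIC, with a drug-free tube. Viable counts were taken every 2 h until McFarland 1 turbidity. Duration was derived from log10 CFU/ml versus time curves. Two experiments were run, each with a new inoculum.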

[10] = system: Staphylococcus aureus; experiment: Antimicrobial activity against vancomycin-intermediate-, methicillin-resistant Staphylococcus aureus 1984 assessed as time required to induce post antibiotic sub-MIC effect at 0.3 times MIC […] by plate counting method; assay type: functional; summary of the method: as §4
[11] = system: Streptococcus agalactiae; experiment: Antimicrobial activity against Streptococcus agalactiae HMC 5 assessed as time required to induce sub-MIC effect at 0.4 times MIC exposed for 2 hrs by plate counting method; assay type: functional; summary of the method: as §1
[12] = system: Staphylococcus aureus; experiment: Antimicrobial activity against vancomycin-resistant-, methicillin-resistant Staphylococcus aureus 510 assessed as time required to induce post antibiotic sub-MIC effect at 0.2 times MIC pre-exposed to Telavancin for 1 hr by plate counting method
[13] = system: Staphylococcus aureus; experiment: Antimicrobial activity against vancomycin-susceptible-, methicillin-resistant Staphylococcus aureus 1307 assessed as time required to induce post antibiotic sub-MIC effect at 0.3 times MIC […] by plate counting method; assay type: functional; summary of the method: as §5
[14] = system: Staphylococcus aureus; experiment: Antimicrobial activity against heterogenous vancomycin-intermediate-, methicillin-resistant Staphylococcus aureus 618 assessed as time required to induce sub-MIC effect at 0.4 times MIC […] by plate counting method; assay type: functional; summary of the method: as §2
[15] = system: Enterococcus faecalis; experiment: Antimicrobial activity against Enterococcus faecalis ATCC 29212 assessed as time required to induce post antibiotic sub-MIC effect at 0.3 times MIC […] by plate counting method; assay type: functional; summary of the method: as §3
[16] = system: Staphylococcus aureus; experiment: Antimicrobial activity against vancomycin-susceptible-, methicillin-resistant Staphylococcus aureus 1130 by microdilution method; assay type: functional
[17] = system: Staphylococcus aureus; experiment: Antimicrobial activity against vancomycin-intermediate-, methicillin-resistant Staphylococcus aureus 1287 assessed as post-antibiotic effect at 10 times MIC pre-exposed to Telavancin for 1 hr by plate counting method; assay type: functional
Summary of the method: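 Viable plate count method in Mueller-Hinton broth. Direct colony suspension inoculum of about 5 × 10^6 CFU/ml was exposed to 10× MIC for 1 h at 35°C in a shaking water bath, then diluted 1:1,000 to remove drug. Counts were taken before exposure, at 0 h, then every 2 h until McFarland no. 1 turbidity. PAE = T − C, the time to a 1 log10 rise versus an unexposed growth control.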

[18] = system: Staphylococcus aureus; experiment: Antimicrobial activity against vancomycin-intermediate-, methicillin-resistant Staphylococcus aureus 770 assessed as time required to induce post antibiotic sub-MIC effect at 0.2 times MIC pre-exposed to Telavancin […] by plate counting method; assay type: functional; summary of the method: as §4
[19] = system: Enterococcus faecalis; experiment: Antimicrobial activity against Enterococcus faecalis HMC 571 assessed as time required to induce post antibiotic sub-MIC effect at 0.2 times MIC pre-exposed to Telavancin […] by plate counting method; assay type: functional; summary of the method: as §3
[20] = system: Staphylococcus aureus; experiment: Antimicrobial activity against vancomycin-susceptible-, methicillin-resistant Staphylococcus aureus 1130 assessed as time required to induce post antibiotic sub-MIC effect at 0.2 times MIC pre-exposed to Telavancin for […] by plate counting method; assay type: functional; summary of the method: as §5
[21] = system: Staphylococcus aureus; experiment: Antimicrobial activity against vancomycin-intermediate-, methicillin-resistant Staphylococcus aureus 555 assessed as time required to induce post antibiotic sub-MIC effect at 0.2 times MIC […] by plate counting method; assay type: functional; summary of the method: as §4
[22] = system: Staphylococcus aureus; experiment: Antimicrobial activity against vancomycin-susceptible-, methicillin-resistant Staphylococcus aureus 1306 by microdilution method; assay type: functional
[23] = system: Staphylococcus aureus; experiment: Antimicrobial activity against vancomycin-susceptible-, methicillin-resistant Staphylococcus aureus 1306 assessed as time required to induce post antibiotic sub-MIC effect at 0.2 times MIC pre-exposed to Telavancin […] by plate counting method; assay type: functional; summary of the method: as §5
[24] = system: Staphylococcus aureus; experiment: Antimicrobial activity against vancomycin-intermediate-, methicillin-resistant Staphylococcus aureus 1287 assessed as time required to induce sub-MIC effect at 0.3 times MIC […] by plate counting method; assay type: functional; summary of the method: as §2

## CCCCCCCCCCNCCN[C@@]1(C)C[C@H](O[C@H]2[C@H](Oc3c4cc5cc3Oc3ccc(cc3Cl)[C@@H](O)[C@@H](NC(=O)[C@@H](CC(C)C)NC)C(=O)N[C@@H](CC(N)=O)C(=O)N[C@H]5C(=O)N[C@H]3C(=O)N[C@H](C(=O)N[C@H](C(=O)O)c5cc(O)c(CNCP(=O)(O)O)c(O)c5-c5cc3ccc5O)[C@H](O)c3ccc(c(Cl)c3)O4)O[C@H](CO)[C@@H](O)[C@@H]2O)O[C@@H](C)[C@H]1O [TELAVANCIN]
[1]
  PAE: 0 h
[2]
  PAE: 1.7 h
[3]
  MIC: 0.12 µg/mL (≈ 0.0684 µM)
[4]
  MIC: 0.12 µg/mL (≈ 0.0684 µM)
[5]
  PAE: 5.3 h
[6]
  PAE: 0.7 h
[7]
  PAE: 4.8 h
[8]
  PAE: 0.7 h
[9]
  PAE: 8.1 h
[10]
  PAE: > 10 h
[11]
  PAE: > 10.7 h
[12]
  PAE: 5.6 h
[13]
  PAE: > 10.5 h
[14]
  PAE: 2.3 h
[15]
  PAE: > 10.7 h
[16]
  MIC: 0.12 µg/mL (≈ 0.0684 µM)
[17]
  PAE: 1.2 h
[18]
  PAE: 3.8 h
[19]
  PAE: 3.9 h
[20]
  PAE: 5.4 h
[21]
  PAE: 5.9 h
[22]
  MIC: 0.12 µg/mL (≈ 0.0684 µM)
[23]
  PAE: 2.9 h
[24]
  PAE: 0.4 h
